Results reported in ChEMBL document CHEMBL5661979, “Pharmacological inhibition of BMK1 suppresses tumor growth through promyelocytic leukemia protein” (Cancer Cell, 2010).
The source made the active and inactive calls. No cut-off for these calls is given here.

Legend:
[1] = target: T1, Non-receptor tyrosine-protein kinase TNK1 (Homo sapiens) (UniProt Q13470); experiment: Inhibition of TNK1 in human HeLa cells lysate at 2 uM pre incubated for 15 mins followed by ADP acyl phosphate probe addition and measured after 10 mins by LC-MS/MS analysis relative to control; type: subcellular; details: time 25.0 min
T1 sequence (whole entry): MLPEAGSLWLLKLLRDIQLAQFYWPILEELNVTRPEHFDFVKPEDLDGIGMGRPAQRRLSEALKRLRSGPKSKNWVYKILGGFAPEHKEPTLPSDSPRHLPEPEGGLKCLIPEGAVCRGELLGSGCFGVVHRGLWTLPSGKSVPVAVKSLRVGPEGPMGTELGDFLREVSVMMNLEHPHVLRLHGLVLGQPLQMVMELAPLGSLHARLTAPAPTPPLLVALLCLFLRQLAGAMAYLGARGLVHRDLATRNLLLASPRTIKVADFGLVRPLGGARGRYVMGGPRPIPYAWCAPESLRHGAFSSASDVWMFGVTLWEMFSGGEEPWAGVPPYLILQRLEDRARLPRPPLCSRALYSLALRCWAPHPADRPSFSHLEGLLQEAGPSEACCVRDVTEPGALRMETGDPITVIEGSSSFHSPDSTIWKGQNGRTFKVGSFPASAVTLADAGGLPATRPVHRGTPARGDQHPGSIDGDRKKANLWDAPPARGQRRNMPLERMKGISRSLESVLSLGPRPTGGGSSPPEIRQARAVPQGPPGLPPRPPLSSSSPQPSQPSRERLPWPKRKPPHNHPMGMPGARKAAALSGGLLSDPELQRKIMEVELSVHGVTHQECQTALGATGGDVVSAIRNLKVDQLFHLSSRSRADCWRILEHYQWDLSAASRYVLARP

[2] = target: Insulin-like growth factor 1 receptor (Homo sapiens, UniProt P08069); experiment: Inhibition of IGF1R in human HeLa cells lysate pre incubated for 15 mins followed by ADP acyl phosphate probe addition and measured after 10 mins by LC-MS/MS analysis; type: subcellular
[3] = target: Ribosomal protein S6 kinase beta-2 (Homo sapiens, UniProt Q9UBS0); experiment: Inhibition of P70S6KB in human HeLa cells lysate pre incubated for 15 mins followed by ATP acyl phosphate probe addition and measured after 10 mins by LC-MS/MS analysis; type: subcellular
RPS6KA1/RPS6KA2/RPS6KA3 = RPS6KA1/RPS6KA2/RPS6KA3 (Homo sapiens, UniProt P51812+Q15349+Q15418); experiment: Inhibition of RSK1/2/3 in human HeLa cells lysate at 50 uM pre incubated for 15 mins followed by ATP acyl phosphate probe addition and measured after 10 mins by LC-MS/MS analysis relative to control; type: subcellular; details: time 25.0 min
[4] = target: DNA-dependent protein kinase catalytic subunit (Homo sapiens, UniProt P78527); experiment: Inhibition of PRKDC in human HeLa cells lysate pre incubated for 15 mins followed by ADP acyl phosphate probe addition and measured after 10 mins by LC-MS/MS analysis; type: subcellular
Chain of DNA-dependent protein kinase catalytic subunit (P78527 whole entry): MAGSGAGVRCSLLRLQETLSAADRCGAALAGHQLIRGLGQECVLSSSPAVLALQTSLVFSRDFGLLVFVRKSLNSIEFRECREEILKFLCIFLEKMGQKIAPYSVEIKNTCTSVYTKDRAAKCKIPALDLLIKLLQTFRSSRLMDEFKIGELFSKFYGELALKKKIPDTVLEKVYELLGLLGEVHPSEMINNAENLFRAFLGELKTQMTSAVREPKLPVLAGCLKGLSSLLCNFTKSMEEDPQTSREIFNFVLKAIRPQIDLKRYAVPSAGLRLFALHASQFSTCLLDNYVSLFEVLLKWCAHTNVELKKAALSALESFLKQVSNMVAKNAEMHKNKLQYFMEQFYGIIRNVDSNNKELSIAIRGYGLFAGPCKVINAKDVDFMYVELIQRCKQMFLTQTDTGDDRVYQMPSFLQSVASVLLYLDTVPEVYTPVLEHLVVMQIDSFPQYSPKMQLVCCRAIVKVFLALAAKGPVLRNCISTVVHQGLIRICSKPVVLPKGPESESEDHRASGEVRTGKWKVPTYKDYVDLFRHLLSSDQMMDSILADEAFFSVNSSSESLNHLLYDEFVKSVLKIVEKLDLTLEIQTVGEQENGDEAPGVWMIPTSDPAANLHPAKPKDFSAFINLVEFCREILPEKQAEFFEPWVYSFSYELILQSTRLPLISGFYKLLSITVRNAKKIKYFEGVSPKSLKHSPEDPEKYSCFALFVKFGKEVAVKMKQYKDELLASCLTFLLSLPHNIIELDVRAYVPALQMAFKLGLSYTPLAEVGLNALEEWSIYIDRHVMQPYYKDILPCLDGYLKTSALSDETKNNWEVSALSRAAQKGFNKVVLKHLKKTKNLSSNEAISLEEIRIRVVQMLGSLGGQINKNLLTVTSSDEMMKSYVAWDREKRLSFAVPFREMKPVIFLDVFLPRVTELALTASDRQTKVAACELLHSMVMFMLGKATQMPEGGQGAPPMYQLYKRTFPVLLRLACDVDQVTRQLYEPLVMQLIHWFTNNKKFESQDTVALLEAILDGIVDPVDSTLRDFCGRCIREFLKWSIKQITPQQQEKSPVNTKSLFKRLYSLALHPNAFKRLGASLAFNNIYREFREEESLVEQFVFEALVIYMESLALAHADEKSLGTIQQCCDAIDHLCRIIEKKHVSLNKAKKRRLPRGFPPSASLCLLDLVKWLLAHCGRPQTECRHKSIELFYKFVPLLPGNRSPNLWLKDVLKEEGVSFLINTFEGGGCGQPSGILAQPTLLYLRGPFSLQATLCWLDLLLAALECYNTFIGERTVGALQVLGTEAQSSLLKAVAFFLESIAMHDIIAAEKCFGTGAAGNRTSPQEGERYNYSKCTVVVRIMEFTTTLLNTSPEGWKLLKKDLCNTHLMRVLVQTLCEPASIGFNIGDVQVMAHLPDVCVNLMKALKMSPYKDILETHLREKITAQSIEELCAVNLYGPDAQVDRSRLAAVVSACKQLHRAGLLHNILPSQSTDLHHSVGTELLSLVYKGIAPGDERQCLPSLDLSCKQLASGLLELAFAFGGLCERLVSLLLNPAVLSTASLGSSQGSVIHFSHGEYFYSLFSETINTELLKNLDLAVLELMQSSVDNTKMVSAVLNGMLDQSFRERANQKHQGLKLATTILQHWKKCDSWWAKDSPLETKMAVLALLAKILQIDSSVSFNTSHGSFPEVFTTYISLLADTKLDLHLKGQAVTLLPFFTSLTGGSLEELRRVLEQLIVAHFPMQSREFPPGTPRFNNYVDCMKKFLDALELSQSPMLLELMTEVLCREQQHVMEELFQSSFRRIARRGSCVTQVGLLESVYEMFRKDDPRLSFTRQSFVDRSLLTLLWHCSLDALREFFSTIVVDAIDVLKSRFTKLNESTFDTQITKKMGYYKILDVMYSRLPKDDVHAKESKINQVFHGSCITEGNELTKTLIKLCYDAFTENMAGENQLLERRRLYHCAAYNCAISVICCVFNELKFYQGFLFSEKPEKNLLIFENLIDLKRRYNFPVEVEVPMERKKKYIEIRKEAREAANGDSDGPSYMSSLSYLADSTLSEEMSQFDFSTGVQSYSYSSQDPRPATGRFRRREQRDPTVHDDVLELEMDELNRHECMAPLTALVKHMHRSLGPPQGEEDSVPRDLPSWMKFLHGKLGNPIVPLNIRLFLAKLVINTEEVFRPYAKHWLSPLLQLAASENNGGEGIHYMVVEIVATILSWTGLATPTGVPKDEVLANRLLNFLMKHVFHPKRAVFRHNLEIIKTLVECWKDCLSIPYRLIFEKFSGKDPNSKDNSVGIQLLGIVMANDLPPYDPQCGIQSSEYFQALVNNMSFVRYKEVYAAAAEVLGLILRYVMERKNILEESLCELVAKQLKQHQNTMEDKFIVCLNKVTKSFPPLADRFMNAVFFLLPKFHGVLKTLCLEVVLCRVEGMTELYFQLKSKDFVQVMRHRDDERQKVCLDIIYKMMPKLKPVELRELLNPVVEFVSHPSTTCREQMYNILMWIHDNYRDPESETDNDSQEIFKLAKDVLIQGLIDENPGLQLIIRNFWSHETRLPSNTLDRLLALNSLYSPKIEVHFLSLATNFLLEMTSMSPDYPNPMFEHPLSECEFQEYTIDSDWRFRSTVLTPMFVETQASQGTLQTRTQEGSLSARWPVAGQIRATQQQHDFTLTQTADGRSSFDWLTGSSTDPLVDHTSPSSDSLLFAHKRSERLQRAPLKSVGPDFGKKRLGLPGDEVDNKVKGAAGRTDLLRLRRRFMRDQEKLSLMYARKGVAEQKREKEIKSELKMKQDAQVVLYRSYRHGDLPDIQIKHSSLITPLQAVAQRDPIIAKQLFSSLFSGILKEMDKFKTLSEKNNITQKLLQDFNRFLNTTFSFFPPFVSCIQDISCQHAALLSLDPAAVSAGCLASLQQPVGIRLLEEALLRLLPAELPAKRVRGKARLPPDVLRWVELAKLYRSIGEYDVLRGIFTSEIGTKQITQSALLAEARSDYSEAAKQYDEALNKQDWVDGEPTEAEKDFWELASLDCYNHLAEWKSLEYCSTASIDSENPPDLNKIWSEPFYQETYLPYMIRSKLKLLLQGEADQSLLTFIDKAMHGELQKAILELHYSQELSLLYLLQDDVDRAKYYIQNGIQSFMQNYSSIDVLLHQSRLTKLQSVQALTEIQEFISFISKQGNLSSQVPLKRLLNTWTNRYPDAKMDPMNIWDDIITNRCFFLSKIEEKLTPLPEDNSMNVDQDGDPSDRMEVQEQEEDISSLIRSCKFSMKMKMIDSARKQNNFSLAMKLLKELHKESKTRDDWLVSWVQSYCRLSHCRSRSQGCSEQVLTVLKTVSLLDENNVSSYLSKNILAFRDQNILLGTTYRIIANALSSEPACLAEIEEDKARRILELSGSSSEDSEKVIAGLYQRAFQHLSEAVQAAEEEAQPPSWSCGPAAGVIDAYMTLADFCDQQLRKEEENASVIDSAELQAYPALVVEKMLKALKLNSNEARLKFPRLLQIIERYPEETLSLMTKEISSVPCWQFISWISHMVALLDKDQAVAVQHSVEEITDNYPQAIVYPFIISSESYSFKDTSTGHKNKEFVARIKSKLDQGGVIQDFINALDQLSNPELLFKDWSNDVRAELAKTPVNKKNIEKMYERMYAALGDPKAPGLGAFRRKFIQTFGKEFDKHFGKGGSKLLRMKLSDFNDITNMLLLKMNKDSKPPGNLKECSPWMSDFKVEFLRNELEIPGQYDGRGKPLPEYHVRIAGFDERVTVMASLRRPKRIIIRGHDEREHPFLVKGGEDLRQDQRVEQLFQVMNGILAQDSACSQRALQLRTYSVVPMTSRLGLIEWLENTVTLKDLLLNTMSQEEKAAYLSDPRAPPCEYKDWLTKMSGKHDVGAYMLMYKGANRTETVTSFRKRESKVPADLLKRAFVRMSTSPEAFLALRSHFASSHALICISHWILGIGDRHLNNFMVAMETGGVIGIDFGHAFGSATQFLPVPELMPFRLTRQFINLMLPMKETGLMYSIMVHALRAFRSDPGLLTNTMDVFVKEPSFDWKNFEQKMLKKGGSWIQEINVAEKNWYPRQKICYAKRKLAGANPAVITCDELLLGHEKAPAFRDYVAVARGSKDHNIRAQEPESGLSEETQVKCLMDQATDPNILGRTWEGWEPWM

[5] = target: Cyclin-dependent kinase 2 (Homo sapiens, UniProt P24941); experiment: Inhibition of CDK2 in human HeLa cells lysate at 10 uM pre incubated for 15 mins followed by ATP acyl phosphate probe addition and measured after 10 mins by LC-MS/MS analysis relative to control; type: subcellular; details: time 25.0 min
Method in brief: (§1)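 KiNativ profiling in HeLa lysate (5 mg/mL total protein). Lysate incubated 15 min with inhibitor at 50, 10, 2, 0.8 or 0 μM. ATP or ADP acylphosphate probe then added (5 μM final) and reacted 10 min. Reaction stopped with urea and analysed by targeted MS, using up to four fragment ions per kinase peptide-probe conjugate. % inhibition taken against untreated lysate. Run in duplicate.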

[6] = Inhibition of HGK/MINK/TNIK in human HeLa cells lysate pre incubated for 15 mins followed by ADP acyl phosphate probe addition and measured after 10 mins by LC-MS/MS analysis; type: subcellular
[7] = Inhibition of KHS1/2 in human HeLa cells lysate at 2 uM pre incubated for 15 mins followed by ATP acyl phosphate probe addition and measured after 10 mins by LC-MS/MS analysis relative to control; details: 25 min, condition cancer
[8] = target: Ribosomal protein S6 kinase alpha-3 (Homo sapiens, UniProt P51812); experiment: Inhibition of RSK2 domain 1 in human HeLa cells lysate pre incubated for 15 mins followed by ADP acyl phosphate probe addition and measured after 10 mins by LC-MS/MS analysis; type: subcellular
[9] = target: T1, Non-receptor tyrosine-protein kinase TNK1 (Homo sapiens); experiment: Inhibition of TNK1 (unknown origin) assessed as remaining activity at 10 uM by ATP-competition binding assay relative to control
[10] = target: Hepatocyte growth factor receptor (Homo sapiens, UniProt P08581); experiment: Inhibition of MET in human HeLa cells lysate pre incubated for 15 mins followed by ATP acyl phosphate probe addition and measured after 10 mins by LC-MS/MS analysis; type: subcellular
[11] = target: Ribosomal protein S6 kinase alpha-5 (Homo sapiens, UniProt O75582); experiment: Inhibition of MSK1 domain 1 K2 site in human HeLa cells lysate pre incubated for 15 mins followed by ADP acyl phosphate probe addition and measured after 10 mins by LC-MS/MS analysis; type: subcellular
[12] = target: Ribosomal protein S6 kinase alpha-1 (Homo sapiens, UniProt Q15418); experiment: Inhibition of RSK1 domain 2 K2 site in human HeLa cells lysate at 50 uM pre incubated for 15 mins followed by ADP acyl phosphate probe addition and measured after 10 mins by LC-MS/MS analysis relative to control; type: subcellular; details: time 25.0 min
HeLa = experiment: Antiproliferative activity against human HeLa cells over expressing BMK1 assessed as reduction in cell viability at 5 uM after 48 hrs by MTT assay; type: functional, cell-based
Method in brief: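 HeLa cells were infected with empty adenovirus or adenovirus encoding dominant-negative BMK1(AEF). After 24 hr they were treated with or without 5 μM drug for 48 hr and read by MTT. % growth inhibition = (1 − MTT of group / MTT of Ad-EV-only cells) × 100. n = 3.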

Ephrin type-A receptor 2 = Ephrin type-A receptor 2 (Homo sapiens, UniProt P29317); experiment: Inhibition of EphA2 in human HeLa cells lysate at 2 uM pre incubated for 15 mins followed by ATP acyl phosphate probe addition and measured after 10 mins by LC-MS/MS analysis relative to control; type: subcellular; details: time 25.0 min
Chain of Ephrin type-A receptor 2 (P29317 whole entry): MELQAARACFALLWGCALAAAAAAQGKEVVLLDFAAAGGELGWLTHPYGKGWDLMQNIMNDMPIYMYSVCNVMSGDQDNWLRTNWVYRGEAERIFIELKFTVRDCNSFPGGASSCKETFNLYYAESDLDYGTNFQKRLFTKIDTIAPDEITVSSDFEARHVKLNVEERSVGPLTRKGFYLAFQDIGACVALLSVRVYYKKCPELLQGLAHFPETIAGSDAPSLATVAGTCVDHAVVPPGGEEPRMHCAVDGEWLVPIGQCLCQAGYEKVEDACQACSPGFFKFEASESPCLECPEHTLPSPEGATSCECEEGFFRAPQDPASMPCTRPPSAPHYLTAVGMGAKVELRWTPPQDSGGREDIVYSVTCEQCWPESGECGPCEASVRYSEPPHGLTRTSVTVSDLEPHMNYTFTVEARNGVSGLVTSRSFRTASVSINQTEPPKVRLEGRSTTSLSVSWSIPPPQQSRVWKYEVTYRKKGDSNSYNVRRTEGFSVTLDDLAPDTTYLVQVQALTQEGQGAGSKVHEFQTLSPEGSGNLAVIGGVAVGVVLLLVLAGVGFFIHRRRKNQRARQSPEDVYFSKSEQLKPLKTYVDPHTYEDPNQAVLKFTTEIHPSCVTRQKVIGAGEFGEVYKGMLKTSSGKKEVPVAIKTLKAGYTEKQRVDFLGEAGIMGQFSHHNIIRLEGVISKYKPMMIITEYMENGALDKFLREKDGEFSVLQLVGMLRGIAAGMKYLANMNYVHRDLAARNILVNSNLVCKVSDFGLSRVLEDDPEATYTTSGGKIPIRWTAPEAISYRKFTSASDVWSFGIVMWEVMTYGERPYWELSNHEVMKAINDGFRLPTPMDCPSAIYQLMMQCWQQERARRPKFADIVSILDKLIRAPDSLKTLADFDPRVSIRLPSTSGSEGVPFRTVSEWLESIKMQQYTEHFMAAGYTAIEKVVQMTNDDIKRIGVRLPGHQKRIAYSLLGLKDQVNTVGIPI

[13] = target: Peripheral plasma membrane protein CASK (Homo sapiens) (UniProt O14936); experiment: Inhibition of CASK in human HeLa cells lysate at 2 uM pre incubated for 15 mins followed by ADP acyl phosphate probe addition and measured after 10 mins by LC-MS/MS analysis relative to control; type: subcellular; details: time 25.0 min; method in brief: as §1
[14] = target: Serine/threonine-protein kinase 38-like (Homo sapiens, UniProt Q9Y2H1); experiment: Inhibition of NDR2 in human HeLa cells lysate at 10 uM pre incubated for 15 mins followed by ADP acyl phosphate probe addition and measured after 10 mins by LC-MS/MS analysis relative to control; type: subcellular; details: time 25.0 min
Lewis lung carcinoma = experiment: Antitumor activity against mouse LL2 cells allografted in C57Bl/6 mouse assessed as reduction tumor growth at 50 mg/kg, ip administered on day 7 post implantation measured after 17 days; type: functional, organism-based; details: time 10.0 day
Method in brief: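 LL/2 cells (1×10^6, in DMEM) were injected s.c. into the right flank of 6-week-old C57Bl/6 mice on day 0. Dosing was 50 mg/kg i.p. twice daily, starting on day 1, 7 or 10 and continuing to day 17; controls received carrier. 6 mice per treated group. Tumors were measured every 2–3 days.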

`CCOc1cc(N2CCC(O)CC2)ccc1Nc1ncc2c(n1)N(C)c1ccccc1C(=O)N2C` gave an inhibition [1] of 9.2%, an IC50 [2] of over 50 µM and an IC50 [3] of over 50 µM. It also gave an inhibition (RPS6KA1/RPS6KA2/RPS6KA3) of 0.9%, an IC50 [4] of over 50 µM and an inhibition [5] of 6%. For the same compound, the IC50 [6] was over 50 µM, the inhibition at 2 µM [7] was -8.6% and the IC50 [8] was over 50 µM. It also gave an Activity [9] of 7.8%, an IC50 [10] of over 50 µM and an IC50 [11] of over 50 µM. For the same compound, the inhibition [12] was 65.6%, the Activity (HeLa) was “Active” and the inhibition (Ephrin type-A receptor 2) was -7.6%. The inhibition [13] was 12.1%, the inhibition [14] was 15.9% and the Activity (Lewis lung carcinoma) was “Active”.
